Experimental data: ChEMBL document CHEMBL3352009, “Glucopyranosylidene-spiro-iminothiazolidinone, a new bicyclic ring system: synthesis, derivatization, and evaluation for inhibition of glycogen phosphorylase by enzyme kinetic and crystallographic methods” (Bioorg Med Chem, 2014)
Calls of active or inactive are those of the source. The calls are words filed in the database; no cut-off is given here.

Key:
[1] = biological target: T1, Glycogen phosphorylase, muscle form (Oryctolagus cuniculus, UniProt P00489); assay: Inhibition of rabbit muscle glycogen phosphorylase b at pH 6.8 assessed as inorganic phosphate release
T1 sequence (P00489 whole entry): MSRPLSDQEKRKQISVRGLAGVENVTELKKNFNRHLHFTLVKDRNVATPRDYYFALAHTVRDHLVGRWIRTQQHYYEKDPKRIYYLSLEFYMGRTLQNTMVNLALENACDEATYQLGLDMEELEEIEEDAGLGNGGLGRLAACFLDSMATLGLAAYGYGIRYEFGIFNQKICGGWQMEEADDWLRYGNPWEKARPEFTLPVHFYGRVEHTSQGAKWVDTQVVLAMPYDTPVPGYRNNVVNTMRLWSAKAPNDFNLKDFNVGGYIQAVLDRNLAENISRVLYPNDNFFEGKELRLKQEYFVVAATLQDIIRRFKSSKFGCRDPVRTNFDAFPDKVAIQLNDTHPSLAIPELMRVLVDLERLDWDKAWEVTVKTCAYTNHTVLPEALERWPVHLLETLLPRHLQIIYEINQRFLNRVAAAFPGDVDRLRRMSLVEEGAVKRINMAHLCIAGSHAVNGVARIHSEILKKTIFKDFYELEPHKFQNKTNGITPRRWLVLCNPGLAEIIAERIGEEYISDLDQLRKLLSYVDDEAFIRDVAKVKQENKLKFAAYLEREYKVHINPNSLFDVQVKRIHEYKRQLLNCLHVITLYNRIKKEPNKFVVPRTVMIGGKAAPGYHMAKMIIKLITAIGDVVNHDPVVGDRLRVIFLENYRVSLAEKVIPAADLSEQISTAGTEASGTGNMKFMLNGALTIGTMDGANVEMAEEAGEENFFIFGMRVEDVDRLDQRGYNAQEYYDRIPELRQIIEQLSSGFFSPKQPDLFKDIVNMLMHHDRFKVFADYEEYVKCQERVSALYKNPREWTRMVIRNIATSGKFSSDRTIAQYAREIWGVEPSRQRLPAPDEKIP
Outline: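 Rabbit muscle glycogen phosphorylase b; activity followed by inorganic phosphate release at pH 6.8. Inhibition constants reported as Ki, with part of the values derived from IC50 via the Cheng-Prusoff relation Ki = IC50/(1 + [S]/Km).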

[2] = biological target: T2, Glycogen phosphorylase, muscle form (Oryctolagus cuniculus) (UniProt P00489); assay: Inhibition of rabbit muscle glycogen phosphorylase b at pH 6.8 assessed as inorganic phosphate release at 1 mM
T2 sequence (whole entry): T1 sequence (P00489 whole entry)

| Ki [1] [µM] | inhibition [2] | SMILES |
| --- | --- | --- |
| 29 |  | O=C1N/C(=N/S(=O)(=O)c2cccc3ccccc23)S[C@@]12O[C@H](CO)[C@@H](O)[C@H](O)[C@H]2O |
| 10 |  | O=C(/N=C1/NC(=O)[C@]2(O[C@H](CO)[C@@H](O)[C@H](O)[C@H]2O)S1)c1ccc2ccccc2c1 |
| 9 |  | O=C(/N=C1/NC(=O)[C@]2(O[C@H](CO)[C@@H](O)[C@H](O)[C@H]2O)S1)c1ccccc1 |
| 35 |  | Cc1ccc(C(=O)/N=C2/NC(=O)[C@]3(O[C@H](CO)[C@@H](O)[C@H](O)[C@H]3O)S2)cc1 |
| 153 |  | O=C1N/C(=N/S(=O)(=O)c2ccc3ccccc3c2)S[C@@]12O[C@H](CO)[C@@H](O)[C@H](O)[C@H]2O |
| 15 |  | O=C(/N=C1/NC(=O)[C@]2(O[C@H](CO)[C@@H](O)[C@H](O)[C@H]2O)S1)c1cccc2ccccc12 |

The next lines start with the molecule.

| SMILES | Ki [1] [µM] | inhibition [2] |
| --- | --- | --- |
| N=C1NC(=O)[C@]2(O[C@H](CO)[C@@H](O)[C@H](O)[C@H]2O)S1 | 24 |  |
| O=C1N2CCCN=C2S[C@@]12O[C@H](CO)[C@@H](O)[C@H](O)[C@H]2O |  | inactive |
| O=C1N2CCN=C2S[C@@]12O[C@H](CO)[C@@H](O)[C@H](O)[C@H]2O |  | 48% |
| O=C1N/C(=N/S(=O)(=O)c2ccccc2)S[C@@]12O[C@H](CO)[C@@H](O)[C@H](O)[C@H]2O | 143 |  |
| Cc1ccc(S(=O)(=O)/N=C2/NC(=O)[C@]3(O[C@H](CO)[C@@H](O)[C@H](O)[C@H]3O)S2)cc1 | 63 |  |
| CC(C)(C)C(=O)/N=C1/NC(=O)[C@]2(O[C@H](CO)[C@@H](O)[C@H](O)[C@H]2O)S1 | 137 |  |
